From the RNAGym collection of RNA variant scans (doi:10.1126/science.aae0568)
Fewer inactive variants are shown than the library holds.

B1: tRNA (parent)
chain: GUUCCGUUGGCGUAAUGGUAACGCGUCUCCCUCCUAAGGAGAAGACUGCGGGUUCGAGUCCCGUACGGAACG

Variants of: B1
Assay: yeast fitness relative to wild type (ratio to wild type); higher = fitter; tRNA-Arg(CCU), competitive growth, 37 C, YPD
How it was run: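 A pool of Saccharomyces cerevisiae strains, each with a tRNA-Arg(CCU) gene variant at the native genomic locus, was competed in YPD at 37°C for 24 hours across six parallel replicates. The variants had been chemically synthesised at a 3% per-site mutation rate over 69 sites, and gene amplicons before and after competition were read by 100-nucleotide paired-end sequencing. Darwinian fitness relative to wild type rested on changes in genotype frequencies. Genotypes required ≥ 100 starting reads, and estimates < 0.5 were set to 0.5.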

Going from GUUCCGUUGGCGUAAUGGCAACGCGUCUCCCUCCUAAGAAGAAGACUGCGGGUUCGAAUCCCGUACGGAACG to GUUCCGUUGGCGUAAUGGCAACGCGUCUCCCUCCUAAGGAGAAGACUGCGGGUUCGAGUCCUGUACGGAACG, the yeast fitness rises from 0.613 to 0.925.

Going from GUUCCGUUGGCGUAAUGGCAACGCGUCUCCCUCCUAAGGAGAAGACUGCGAGUUCGAGUCCCGUACGGAACG to GUUCCGUUGGCGUAAUGGCAACACGUCUCCCUCCUACGGAGAAGACUGCGGGUUCGAGUCCCGUGCGGAACG, the yeast fitness falls from 0.681 to no more than 0.5.

GUUCCGUUGGCGUAAUGGCAACGCGUCUCCCUCCUAACGAGAACAAUGCGGGUUCGAGUCCCGUACGCAACG and GUUCCGUUGGCGUAAUGGCAACAAGUCUUUCUCCUAAGGAGAAGACUGCGGGUUCGAGUCCCAUACGGAACG cannot be ordered by yeast fitness: no more than 0.5 for the first, no more than 0.5 for the second.

GUUCCGUUGGCGUAAUGGCAACGCGUCUCCCUCCUAAGGAGAAGACUGCAGGUUCGAGUCUCGUACGGAACG and GUUCCGUUGGCGUAAUGGCAACGCGUCUCCCUCCUAAGGAGAAGACUGCGGGUUUGAGCCGCGUACGGAACG cannot be ordered by yeast fitness: no more than 0.5 for the first, no more than 0.5 for the second.

First: GUUCCGUUGGCGUAAUGGCAACGCCUCUCCCUCCUAGGGAGAAGACUGCGGGUUCGAGUCCCGUACGGAACG
Second: GUUCCGUUGGCGUAAUGGCAACGCGUCUCCCUCCUAAGGAGAAGACUGCGGGUUUGAGUCCCGUACGGAACG
The yeast fitness of the first is lower: 0.6 for the first, 0.807 for the second.

Going from GUUCCGUUGGCGUAAUGGCAACGCGUCUCCCUCCUAAGGAAAAGACUGCGGGUUCGAGUCCCGUACGGAACG to GUUCCGUUGGCGUAAUGGCAACGCAUCUCCCUCCUAUGGAGAAGACUGCGGGUUCGAGUCCAGCACGGAACG, the yeast fitness falls from 0.899 to no more than 0.5.

Going from GUUCCGUUGGCGUAAUGGCAACGCGUCUCCCUCCUAAGGAGAAGACUCCGGGUUCGAGUCCCGUACGGCACG to GUUCCGUUGGCGUAAUGGCAACGCGUCUCCCUCCUAAGGAGAAGACUGCGGGUUCGAGUACCGUACGCAACG, the yeast fitness falls from 1.03 to no more than 0.5.

Going from GUUCCGUUGGCGUAAUGGCAACGCCUCUCCCUCCUAAGGAGAAGACUGCGCGUUCGAGUUCCGUACGGAACG to GUUCCGUUGGCGUAAUGGCAACGCGUCUCCCUCCUAAGGAGAACACUGCGGGUUCGAGUCCCGUACGGAACG, the yeast fitness rises from no more than 0.5 to 1.

Going from GUUCCGUUGGCGUAAUGGCAACGCAUCUCCCUCCUAAGGAGAAGACUCCGGGUUCGAGUCCAGUACGGAACG to GUUCCGUUGGCGUAAUGGCAACGCCUCUCCCUCCUAAGGAGAAGACUGCGGGUUCGAAUCCCGUACGGAACG, the yeast fitness rises from no more than 0.5 to 0.625.

Going from GUUCCGUUGGCGUAAUGGCAACGCGUCUCCCUCCUAAGGACAAGACUGCGGGUUCGAGUCCCGUGCGGAACG to GUUCCGUUGGCGUAAUGGCAACGCGUCUCCCUCCUAACGAGAAGACUGCGGGUUCGACUCCCGAACGGAACG, the yeast fitness falls from 0.663 to no more than 0.5.

First: GUUCCGUUGGCGUAAUGGCAACGCGUCUCCCUCCUAAGGACAAGACUGCGGGUUCGAGUCCCGUACGGAUCG
Second: GUUCCGUUGGCGUAAUGGCAACGCGUCUCCCUCCUAAGGAGAAGACUGCGGGUUGGAGUCCCGUCCGGAACG
The yeast fitness of the first is higher: 0.671 for the first, no more than 0.5 for the second.

GUUCCGUUGGCGUAAUGGCAACACGUCUCCCUCCUACGGAGAAGACUGCGGGUUCGAGUCCCGUACGGAACG and GUUCCGUUGGCGUAAUGGCAACAGGUCUCCCUCCUAAGGUGAAGACUGCGGGUUCGAGUCCCGUUCGGAACG cannot be ordered by yeast fitness: no more than 0.5 for the first, no more than 0.5 for the second.

Compared with GUUCCGUUGGCGUAAUGGCAACGCGUCUCCCUCCUAAGGAGAAGACUGCGGGUUCGAGUCCCGUAUGGCACG, GUUCCGUUGGCGUAAUGGCAACGCGUCUCCCUCCUAAGGAGAAGACUGCGGGUUUGAGUCGCGUACGGAACG is lower in yeast fitness: 0.685 for the first, 0.596 for the second.

GUUCCGUUGGCGUAAUGGCAACGCCUCUACCUCCUAAGGAGAAGACUGCGGAUUCGAGUCCCGUACGGAACG and GUUCCGUUGGCGUAAUGGCAACGCCUCUCCCUCCUAAGGAGAAGACUGCGGGUCCGAGUCGCGUACGGAACG cannot be ordered by yeast fitness: no more than 0.5 for the first, no more than 0.5 for the second.

First: GUUCCGUUGGCGUAAUGGCAACGCCUCUCCCUCCUAAGGAGAAGACUGCGGGUUCGAGUCCCGUACGGAACG
Second: GUUCCGUUGGCGUAAUGGCAACGCGUCUCCCUCCUAAGGAGAAGACUCCGGGUUCGGGUCCCGUACGGAACG
The yeast fitness of the first is higher: 1.04 for the first, 0.565 for the second.

Going from GUUCCGUUGGCGUAAUGGCAACGCGUCUCCCUCCUAAGGAGAAGACUGCAGGUUAGAGUCCUGUACGGAACG to GUUCCGUUGGCGUAAUGGCAACGCGUCUCCCUCCUAAGGAGAAGACUGCAGGUUCGAGUCCCGUCCGGAACG, the yeast fitness rises from no more than 0.5 to 0.566.

Compared with GUUCCGUUGGCGUAAUGGCAACGCAUCUCCCUCCUAAGGAGAAGGCUGCGGGUUCGAGUCCUGUACGGAACG, GUUCCGUUGGCGUAAUGGCAACCCGUCUGCCUCCUAAGGAGAUGACUGCAGGUUCGAGUCCCGUCCGGAACG is lower in yeast fitness: 0.702 for the first, no more than 0.5 for the second.

First: GUUCCGUUGGCGUAAUGGCAACGCGUCUCCCUCCUAAGGAGAAGACUGCCGGUUCGAGUCCCGUACGGAACG
Second: GUUCCGUUGGCGUAAUGGCAACGCGUCUCCCUCCUAAGAAGAAGACUGCGGGUUCGAGUCCCGUACGGAACG
The yeast fitness of the first is lower: 0.613 for the first, 0.952 for the second.

Going from GUUCCGUUGGCGUAAUGGCAACGCGUCUCCCUCCUAAGGAGAAGACUACGGGUUCGAGUCCAGCACGGAACG to GUUCCGUUGGCGUAAUGGCAACGCGUCUCCCUCCUAAGGAGAAGACUACGGGUUCGAGUCCCGUACGGAACG, the yeast fitness rises from 0.636 to 1.04.
